# From ChEMBL document CHEMBL3352250, “Antibacterial secondary metabolites from an endophytic fungus, Eupenicillium sp. LG41” (2014)
# Activity calls are given as the source filed them. The calls are words filed in the database; no cut-off is given here.
# Legend:
# Type in all cases: functional
# [1] = test system: Staphylococcus aureus; test: Antimicrobial activity against Staphylococcus aureus subsp. aureus DSM 799 incubated for 24 hrs by disk diffusion method
# Outline: (§1)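 CLSI disk diffusion on nutrient agar, 4 mm deep, spread with 200 μL inoculum. 6.0 mm paper disks carry 40 μL of sample in HPLC-grade MeOH (0.1 to 10 μg/mL), air-dried. Plates are held 2 h at 4 °C, then incubated 24 h at 37 °C. Controls are streptomycin and gentamicin plus a solvent disk. MIC is derived per CLSI, triplicate.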
# [2] = test system: Escherichia coli; test: Antimicrobial activity against Escherichia coli DSM 1116 incubated for 24 hrs by disk diffusion method; outline: as §1
# [3] = test system: Bacillus subtilis; test: Antimicrobial activity against Bacillus subtilis DSM 1088 incubated for 24 hrs by disk diffusion method; outline: as §1
# [4] = test system: Acinetobacter sp.; test: Antimicrobial activity against Acinetobacter sp. BD4 DSM 586 incubated for 24 hrs by disk diffusion method; outline: as §1
# [5] = test system: Aspergillus aculeatus; test: Antimicrobial activity against Aspergillus aculeatus incubated for 48 hrs by disk diffusion method
# Outline: (§2)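 Disk diffusion on potato dextrose agar, 4 mm deep. Mycelia are macerated in a sterile mortar to a homogeneous inoculum and 200 μL is spread. 6.0 mm disks carry 40 μL of sample, air-dried. Plates are held 2 h at 4 °C, then incubated 48 h at 28 °C. Solvent-disk, organism and sterility controls are included. Triplicate.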
# [6] = test system: Colletotrichum circinans; test: Antimicrobial activity against Colletotrichum circinans incubated for 48 hrs by disk diffusion method; outline: as §2
Molecule,"MIC ([1]; DSM 799, 24 h) [µg/mL]","MIC ([2]; DSM 1116, 24 h) [µg/mL]","MIC ([3]; DSM 1088, 24 h) [µg/mL]","MIC ([4]; BD4 DSM 586, 24 h) [µg/mL]",MIC [5],MIC [6],MIC [1] [µg/mL],MIC [2] [µg/mL],MIC [3] [µg/mL],MIC [4] [µg/mL]
C=C(C(=O)O)[C@H](CCCCCC)C(=O)O,10,10,> 10,1,inactive,inactive,,,,
COC1=C(C2=C(OC)C(=O)c3cc4c(c(O)c3C2=O)C(=O)O[C@H](C)C4)C(=O)c2c(cc3c(c2O)C(=O)O[C@H](C)C3)C1=O,,,,,inactive,inactive,,,,
CN[C@@H]1[C@H](O[C@H]2[C@H](O[C@H]3[C@H](O)[C@@H](O)[C@H](N=C(N)N)[C@@H](O)[C@@H]3N=C(N)N)O[C@@H](C)[C@]2(O)C=O)O[C@@H](CO)[C@H](O)[C@H]1O [STREPTOMYCIN],5,1,5,10,,,,,,
CC[C@@H](C)[C@H]1C=C[C@H]2[C@H](O)[C@H](O)C[C@@H](C)[C@@H]2[C@@]1(C)C(=O)/C=C/OC,1,5,> 10,> 10,inactive,inactive,,,,
C=C(C(=O)O)[C@H](CCCC)C(=O)O,10,10,> 10,1,inactive,inactive,,,,
CC(C)=CCC[C@]1(C)[C@@H]2[C@H]1C=C(C(=O)O)C[C@@H]2O,> 10,5,> 10,5,inactive,inactive,,,,
C[C@]1(C(=O)O)[C@@H]2C=C(C(=O)O)CC[C@@H]21,> 10,10,> 10,5,inactive,inactive,,,,
COc1cc(O)c2c(O)c3c(c4c2c1[C@]1(C4)C(C)=CCCC1(C)C)[C@H](O)[C@@]1(O)CC(O)=C(C(N)=O)C(=O)[C@@]1(O)C3=O,,,,,inactive,inactive,,,,
CC[C@@H](C)[C@H]1C=C[C@H]2[C@H](O)[C@H](O)C[C@@H](C)[C@@H]2[C@@]1(C)C(=O)/C=C\O,> 10,5,> 10,10,inactive,inactive,,,,
GENTAMICIN,,,,,,,1,1,1,5
